According to ChEMBL document CHEMBL1126553, “Antioxidant and neutrophil-inhibiting properties of new 2-O-methyl-6-(alkylthio)ascorbic acid derivatives” (J Med Chem, 1993):
Values belong to the compound of their own block, whether it stands above or below them. The source made the active and inactive calls. The rule behind the calls is not given here.

Columns and labels:
Homo sapiens [1] = species: Homo sapiens; assay: Inhibitory effect on superoxide anion formation of fMLP-stimulated neutrophils at 1 uM by cytochrome c assay; Did not inhibit or weakly inhibited; format: functional
Homo sapiens [2] = species: Homo sapiens; assay: Inhibitory effect on superoxide anion formation of fMLP-stimulated neutrophils at 1 uM by cytochrome c assay; format: functional
Rattus norvegicus [3] = species: Rattus norvegicus; assay: Tested for inhibition of lipid peroxidation in rat liver microsomes; format: functional
Method in brief: (§1)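 Wistar rat liver microsomes (1 mg/mL) in 50 mM potassium phosphate, pH 7.2, with 50 μM ADP and 5 μM […]. Compound or DMSO was preincubated at 25 °C (5 min per methods; legend says 3 min). Peroxidation was started with 1 mM NADPH. After 15 min, malondialdehyde was measured by thiobarbituric acid at 532 nm. Mean ± SEM, n = 3.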

Homo sapiens [4] = species: Homo sapiens; assay: Inhibition of fMLP-induced oxidative burst in a cell density of 2 x 10 e 6 cells/mL; format: functional, cell-based
Homo sapiens [5] = species: Homo sapiens; assay: Inhibition of fMLP-induced oxidative burst in a cell density of 5 x 10 e 5 cells/mL; format: functional, cell-based
Homo sapiens [6] = species: Homo sapiens; assay: Inhibition of fMLP-induced secretion of beta-glucurodinase (azurophilic granules); format: functional
Method in brief: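 Neutrophils at 5 × 10⁶/mL were primed with 5 μg/mL cytochalasin B (4 min, 37 °C), given compound in 0.1% DMSO for 3 min, then 100 nM fMLP for 15 min. Stopped on ice and pelleted. Supernatant β-glucuronidase was assayed with 4-methylumbelliferyl-β-D-glucuronide, pH 4.0, 15 min at 37 °C; fluorescence ex 365/em 460 nm. n = 3.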

Homo sapiens [7] = species: Homo sapiens; assay: Inhibition of fMLP-induced secretion of lysozyme (azurophilic and specific granules); format: functional
Homo sapiens [8] = species: Homo sapiens; assay: Inhibition of fMLP-stimulated superoxide production in a cell density of 5 x 10 e 6 cells/mL; format: functional, cell-based
Homo sapiens [9] = species: Homo sapiens; assay: Maximum Inhibition of fMLP-stimulated superoxide production in a cell density of 5 x 10 e 6 cells/mL; format: functional
Homo sapiens [10] = species: Homo sapiens; assay: Maximum inhibition of MLP-induced oxidative burst in a cell density of 2 x 10 e 6 cells/mL; format: functional
Rattus norvegicus [11] = species: Rattus norvegicus; assay: Inhibition of Fe(2+)/ADP-induced lipid peroxidation of rat liver microsomes; format: functional; method in brief: as §1
[12] = Dissociation constant in aqueous system; format: physicochemical
[13] = Dissociation constant in aqueous solution; format: physicochemical
Homo sapiens [14] = species: Homo sapiens; assay: Tested for inhibition of fMLP induced secretion of lysozyme from human neutrophil cells; Did not influence or inactive; format: functional, cell-based

Structure (SMILES): COC1=C(O)OC(C(O)CSc2ccccc2)C1=O (stereo not drawn)
- inhibition (Homo sapiens [1]): Did not inhibit or weakly inhibited

Structure (SMILES): CCCCCCCCCCCCCCCCCCSCC(O)C1OC(O)=C(OC)C1=O (stereo not drawn)
- inhibition at 1 µM (Homo sapiens [2]): 40%

- IC50 (Rattus norvegicus [3]): 2.5 µM
Structure (SMILES): CCCCCCCCCCCCSCC(O)C1OC(O)=C(OC)C1=O (stereo not drawn)
- inhibition (Homo sapiens [1]): Did not inhibit or weakly inhibited

- IC50 (Homo sapiens [4]): 1.25 µM
- IC50 (Homo sapiens [5]): 0.6 µM
- IC50 (Homo sapiens [6]): 7 µM
- IC50 (Homo sapiens [7]): 2.5 µM
- IC50 (Homo sapiens [8]): 3.7 µM
- IC50 (Rattus norvegicus [11]): 2 µM
- pKa [12]: 3.32
Structure (SMILES): CCCCCCCCCCCCCCCCSCC(O)C1OC(O)=C(OC)C1=O (stereo not drawn)
- Max inhibition concentration (Homo sapiens [9]): 10 µM
- Max inhibition concentration (Homo sapiens [10]): 5 µM
- inhibition at 1 µM (Homo sapiens [2]): 80%

Structure (SMILES): CCCCCCCCSCC(O)C1OC(O)=C(OC)C1=O (stereo not drawn)
- inhibition (Homo sapiens [1]): Did not inhibit or weakly inhibited

Structure (SMILES): CCCCCCCCCCCCCCCCSCC(O)C1OC(=O)C(OC)=C1OC (stereo not drawn)
- inhibition (Homo sapiens [1]): Did not inhibit or weakly inhibited

- pKa [13]: 7.7
Structure (SMILES): CCCCCCCCCCCCCCCCSCC(O)C1OC(=O)C(O)=C1OC (stereo not drawn)
- inhibition (Homo sapiens [14]): inactive
